Data published in ChEMBL document CHEMBL3769366, “Novel tricyclic pyrazolo[1,5-d][1,4]benzoxazepin-5(6H)-one: Design, synthesis, model and use as hMAO-B inhibitors” (Bioorg Med Chem, 2016).

How the values were obtained:
Homo sapiens = organism: Homo sapiens; assay: Selectivity index, ratio of IC50 for recombinant human microsomal MAO-A to recombinant human microsomal MAO-B
[1] = target: T1, Amine oxidase [flavin-containing] B (Homo sapiens, UniProt P27338); assay: (§1) Inhibition of recombinant human microsomal MAO-B expressed in baculovirus-infected insect cells using p-tyramine as substrate assessed as H2O2 production pretreated for 15 mins followed by addition of Amplex Red, horseradish peroxidase and substrate measured for 15 mins by fluorimetric method; type: cell-based
T1 sequence (P27338 whole entry): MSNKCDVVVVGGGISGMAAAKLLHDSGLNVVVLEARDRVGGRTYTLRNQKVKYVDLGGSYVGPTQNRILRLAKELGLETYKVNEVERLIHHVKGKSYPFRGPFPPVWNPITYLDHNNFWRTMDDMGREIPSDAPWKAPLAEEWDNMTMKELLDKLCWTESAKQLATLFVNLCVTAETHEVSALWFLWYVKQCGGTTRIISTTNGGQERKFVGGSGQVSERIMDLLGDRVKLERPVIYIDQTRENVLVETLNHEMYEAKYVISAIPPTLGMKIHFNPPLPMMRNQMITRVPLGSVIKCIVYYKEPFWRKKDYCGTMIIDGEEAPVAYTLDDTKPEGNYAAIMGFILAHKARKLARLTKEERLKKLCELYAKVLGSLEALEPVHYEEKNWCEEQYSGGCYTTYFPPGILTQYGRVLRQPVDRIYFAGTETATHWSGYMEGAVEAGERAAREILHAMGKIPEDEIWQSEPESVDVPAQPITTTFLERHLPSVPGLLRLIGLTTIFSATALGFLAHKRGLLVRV

[2] = target: T2, Amine oxidase [flavin-containing] A (Homo sapiens, UniProt P21397); assay: as §1, with “MAO-A” for “MAO-B”, “production at 60 uM” for “production”; conditions: 0.25 h
T2 sequence (P21397 whole entry): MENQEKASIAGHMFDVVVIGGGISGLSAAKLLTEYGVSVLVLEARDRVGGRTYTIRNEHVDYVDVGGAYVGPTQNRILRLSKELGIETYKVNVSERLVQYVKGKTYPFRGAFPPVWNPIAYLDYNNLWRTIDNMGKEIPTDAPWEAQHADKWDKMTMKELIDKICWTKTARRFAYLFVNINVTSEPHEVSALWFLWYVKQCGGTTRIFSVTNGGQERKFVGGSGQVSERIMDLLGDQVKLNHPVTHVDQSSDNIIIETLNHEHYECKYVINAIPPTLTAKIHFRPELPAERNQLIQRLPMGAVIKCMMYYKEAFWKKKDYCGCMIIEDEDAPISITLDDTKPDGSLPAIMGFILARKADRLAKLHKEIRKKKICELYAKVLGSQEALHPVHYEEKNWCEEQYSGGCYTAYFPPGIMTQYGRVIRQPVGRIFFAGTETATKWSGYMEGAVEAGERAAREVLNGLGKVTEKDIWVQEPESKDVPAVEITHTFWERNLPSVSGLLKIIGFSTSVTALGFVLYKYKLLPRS
How it was run: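 Human MAO-A from microsomes of insect cells infected with recombinant baculovirus, 1.1 µg protein, adjusted to a rate of 165 pmol p-tyramine/min. Inhibitors in 0.05 M sodium phosphate pH 7.4, preincubated 15 min at 37 °C. Reaction started with 200 µM Amplex Red, 1 U/mL HRP and 1 mM p-tyramine. H2O2-derived resorufin fluorescence (ex 545/em 590 nm) read over 15 min at 37 °C, linear phase.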

[3] = target: T2, Amine oxidase [flavin-containing] A; assay: Inhibition of recombinant human microsomal MAO-A expressed in baculovirus-infected insect cells using p-tyramine as substrate assessed as H2O2 production pretreated for 15 mins followed by addition of Amplex Red, horseradish peroxidase and substrate measured for 15 mins by fluorimetric method
[4] = target: T1, Amine oxidase [flavin-containing] B; assay: as §1, with “production at 60 uM” for “production”; conditions: 0.25 h

SMILES	Ratio IC50 (Homo sapiens)	IC50 [1] [µM]	inhibition (INH) [2]	IC50 [3] [µM]	INH [4]
CC(C)c1ccc(C2=NN3C(=O)COc4ccccc4C3C2)cc1 (stereo not given)	17	3.52	Not Active		
O=C1COc2ccc(Cl)cc2C2CC(c3ccc(Cl)cc3)=NN12 (stereo not given)	9.3	0.504		4.71	
O=C1COc2ccccc2C2CC(c3ccc(F)cc3)=NN12 (stereo not given)	33.7	1.78	Not Active		
O=C1COc2ccc(Cl)cc2C2CC(c3ccccc3F)=NN12 (stereo not given)	103	0.584	Not Active		
CC1Oc2ccccc2C2CC(c3ccc(F)cc3)=NN2C1=O (stereo not given)	271	0.221	Not Active		
O=C1COc2ccccc2C2CC(c3ccccc3)=NN12 (stereo not given)	0.8	2.88		2.19	
COc1ccc(C2=NN3C(=O)C(C)Oc4ccccc4C3C2)cc1 (stereo not given)			Not Active		Not Active
O=C1COc2ccc(Cl)cc2C2CC(c3ccc(F)cc3)=NN12 (stereo not given)	19.2	0.242		4.65	
Cc1ccc(C2=NN3C(=O)C(C)Oc4ccccc4C3C2)cc1 (stereo not given)	1.3	45.2	Not Active		
CC1Oc2ccccc2C2CC(c3ccccc3)=NN2C1=O (stereo not given)	1.7	34.7	Not Active		
O=C1COc2ccccc2C2CC(c3ccccc3Cl)=NN12 (stereo not given)	42.1	1.32		55.7	
COc1ccc(C2=NN3C(=O)COc4ccccc4C3C2)cc1 (stereo not given)			Not Active		Not Active
C#CCN(C)[C@H](C)Cc1ccccc1 [SELEGILINE]			Not Active		
COc1ccc(C2=NN3C(=O)COc4c(Br)cc(Br)cc4C3C2)cc1 (stereo not given)	10.2	0.467		4.76	
Cc1ccccc1C1=NN2C(=O)COc3ccccc3C2C1 (stereo not given)			Not Active		Not Active
CC1Oc2ccccc2C2CC(c3ccccc3Cl)=NN2C1=O (stereo not given)	11.7	0.348		4.05	
Cc1ccc(C2=NN3C(=O)COc4ccccc4C3C2)cc1 (stereo not given)			Not Active		Not Active
CC1Oc2ccccc2C2CC(c3ccc(Cl)cc3)=NN2C1=O (stereo not given)	133	0.452	Not Active		
Cc1ccc(C2=NN3C(=O)COc4ccc(Cl)cc4C3C2)cc1 (stereo not given)	2.4	1.63		3.9	
O=C1COc2ccccc2C2CC(c3ccc(Cl)cc3)=NN12 (stereo not given)	0.9			53.3	Not Active
COc1ccc(C2=NN3C(=O)COc4ccc(Cl)cc4C3C2)cc1 (stereo not given)	22	2.72	Not Active		
O=C1COc2ccc(Cl)cc2C2CC(c3ccccc3)=NN12 (stereo not given)	23.4	2.57	Not Active		
